Published values pooled from the literature.
Protocols differ between the studies behind these lines.
Target: Serine/threonine-protein kinase PAK 5 (PAK5, Homo sapiens, UniProt Q9P286)

Structure (SMILES)	assay	setting	measurement	value
Cn1cc(-c2cc(F)cc(N3CCn4c(cc5c4CCCC5)C3=O)c2CO)cc(Nc2ccc(N3CCN(C4COC4)CC3)cn2)c1=O	enzyme activity, inhibitor	0.1 µM	inhibition	10%
Nc1ncc(-c2nc(N3CCOCC3)nc(N3CCOCC3)n2)c(C(F)F)n1	binding, competition with immobilised ligand	10 µM	remaining binding	52%
COc1cc(Nc2ncc(F)c(Nc3ccc4c(n3)NC(=O)C(C)(C)O4)n2)cc(OC)c1OC	binding	10 µM	inhibition	100%
N#CC1(c2ccccn2)CCN(Cc2cc(C(=O)O)c(=O)n3ccccc23)CC1	cell-free assay, competition with immobilised ligand	1 µM	remaining binding	96%
O=c1[nH]c2ccccc2n1C1CCN(Cc2ccc(-c3[nH]c4cc5ncnc5cc4nc3-c3ccccc3)cc2)CC1	cell-free assay	0.5 µM	remaining signal	110%
C#Cc1n[nH]c2c(-c3cn(C(C)c4ccccn4)c(=O)[nH]c3=O)cc(F)cc12 (stereo not shown)	enzyme activity, inhibitor	1 µM	inhibition	-3.8%
COc1ncccc1-c1cnn2ccc(N3CCN(C(=O)OC(C)C)CC3)nc12	binding, competition with immobilised ligand	1 µM	remaining binding	100%
Cn1cncc1[C@@](O)(COc1ccc(C#N)cc1-c1ccc(OC(F)(F)F)cc1)c1ccc(C#N)cc1	cell-free assay, competition with immobilised ligand	1 µM	remaining binding	100%
Cc1nn(C)cc1-c1nc2c(N3CCN(Cc4ccc(Cl)cc4)CC3)c(Cl)cnc2[nH]1	binding, competition with immobilised ligand	1 µM	remaining binding	83%
Cn1cc(-c2cccc(N3CCc4c(sc5c4CC(C)(C)C5)C3=O)c2CO)cc(Nc2ccncn2)c1=O	enzyme activity, inhibitor	1 µM	inhibition	4%
